Columns and labels:
HEL [1] = assay: Induction of apoptosis in human HEL cells assessed as viable cells at 9 uM after 72 hrs by FITC-annexin V/propidium iodide-double staining based flow cytometry (reference value: 93.77%); assay type: functional; conditions: read-out: Activity
HEL [2] = assay: Induction of cell cycle arrest in human HEL cells assessed as accumulation at G1 phase at 9 uM after 72 hrs by propidium iodide-staining based flow cytometry (reference value: 43.12%); assay type: functional
Method in brief: (§1)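 Subconfluent HEL cells were treated for 72 h at 0.33, 1.0, 3.0 or 9.0 μM, with untreated cells as control. Cultures were pulsed with 10 μM BrdU for 30 min at 37 °C before harvest, then PBS-washed, fixed in 70% ethanol and denatured in 2 M HCl. After neutralization, cells were stained with fluorescein anti-BrdU antibody and propidium iodide. DNA content was measured by flow cytometry with 488 nm excitation.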

HEL [3] = assay: Induction of apoptosis in human HEL cells assessed as early apoptotic cells at 1 uM after 72 hrs by FITC-annexin V/propidium iodide-double staining based flow cytometry (reference value: 2.23%); assay type: functional
HEL [4] = assay: Induction of apoptosis in human HEL cells assessed as viable cells at 1 uM after 72 hrs by FITC-annexin V/propidium iodide-double staining based flow cytometry (reference value: 93.77%); assay type: functional; conditions: read-out: Activity
HEL [5] = assay: Induction of cell cycle arrest in human HEL cells assessed as accumulation at S phase at 9 uM after 72 hrs by propidium iodide-staining based flow cytometry (reference value: 41.47%); assay type: functional; method in brief: as §1
HEL [6] = assay: Induction of apoptosis in human HEL cells assessed as early apoptotic cells at 9 uM after 72 hrs by FITC-annexin V/propidium iodide-double staining based flow cytometry (reference value: 2.23%); assay type: functional
[7] = molecular target: Receptor-type tyrosine-protein kinase FLT3 (Homo sapiens) (UniProt P36888); conditions: at 100 nM
Receptor-type tyrosine-protein kinase FLT3 (Homo sapiens), sequence (P36888 whole entry): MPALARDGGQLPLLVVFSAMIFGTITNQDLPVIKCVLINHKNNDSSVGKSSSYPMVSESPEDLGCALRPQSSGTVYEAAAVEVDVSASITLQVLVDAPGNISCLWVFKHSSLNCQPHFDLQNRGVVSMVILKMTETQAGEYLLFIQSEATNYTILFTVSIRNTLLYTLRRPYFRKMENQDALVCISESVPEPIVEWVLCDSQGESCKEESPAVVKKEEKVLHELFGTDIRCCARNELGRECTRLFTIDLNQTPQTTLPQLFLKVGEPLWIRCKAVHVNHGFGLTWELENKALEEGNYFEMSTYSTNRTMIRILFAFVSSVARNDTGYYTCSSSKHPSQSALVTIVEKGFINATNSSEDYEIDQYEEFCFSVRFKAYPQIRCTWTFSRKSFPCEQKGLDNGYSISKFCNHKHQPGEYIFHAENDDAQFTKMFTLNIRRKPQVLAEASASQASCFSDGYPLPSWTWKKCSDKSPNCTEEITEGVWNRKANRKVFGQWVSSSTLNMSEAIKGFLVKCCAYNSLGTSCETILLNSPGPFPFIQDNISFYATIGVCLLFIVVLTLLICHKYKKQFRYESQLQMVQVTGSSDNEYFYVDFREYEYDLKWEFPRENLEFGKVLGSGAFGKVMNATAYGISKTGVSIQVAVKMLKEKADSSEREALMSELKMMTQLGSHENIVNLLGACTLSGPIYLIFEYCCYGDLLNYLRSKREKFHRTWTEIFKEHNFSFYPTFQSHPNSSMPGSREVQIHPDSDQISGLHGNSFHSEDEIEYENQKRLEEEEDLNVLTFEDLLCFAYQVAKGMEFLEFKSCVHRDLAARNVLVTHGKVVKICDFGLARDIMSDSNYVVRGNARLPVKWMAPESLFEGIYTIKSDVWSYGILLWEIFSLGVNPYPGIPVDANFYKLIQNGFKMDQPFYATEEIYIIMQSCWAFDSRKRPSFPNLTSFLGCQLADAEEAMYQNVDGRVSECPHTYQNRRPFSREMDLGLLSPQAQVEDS

HEL [8] = assay: Induction of cell cycle arrest in human HEL cells assessed as accumulation at S phase at 3 uM after 72 hrs by propidium iodide-staining based flow cytometry (reference value: 41.47%); assay type: functional; method in brief: as §1
HEL [9] = assay: Induction of apoptosis in human HEL cells assessed as viable cells at 3 uM after 72 hrs by FITC-annexin V/propidium iodide-double staining based flow cytometry (reference value: 93.77%); assay type: functional; conditions: read-out: Activity
HEL [10] = assay: Induction of apoptosis in human HEL cells assessed as necrotic cells at 0.33 uM after 72 hrs by FITC-annexin V/propidium iodide-double staining based flow cytometry (reference value: 2.40%); assay type: functional
HEL [11] = assay: Induction of cell cycle arrest in human HEL cells assessed as accumulation of cells at G1/S phase after 72 hrs by propidium iodide-staining based flow cytometry; assay type: functional; method in brief: as §1
HEL [12] = assay: Induction of apoptosis in human HEL cells assessed as necrotic cells at 9 uM after 72 hrs by FITC-annexin V/propidium iodide-double staining based flow cytometry (reference value: 2.40%); assay type: functional
HEL [13] = assay: Induction of apoptosis in human HEL cells assessed as necrotic cells at 1 uM after 72 hrs by FITC-annexin V/propidium iodide-double staining based flow cytometry (reference value: 2.40%); assay type: functional
HEL [14] = assay: Induction of cell cycle arrest in human HEL cells assessed as accumulation at G2 phase at 0.33 uM after 72 hrs by propidium iodide-staining based flow cytometry (reference value: 15.10%); assay type: functional; method in brief: as §1
[15] = molecular target: T1, Tyrosine-protein kinase JAK2 (Homo sapiens, UniProt O60674); assay: Inhibition of N-terminal His-tagged human JAK2 catalytic domain (826 to 1132 resiudes) expressed in baculovirus expression system at 100 nM using FAM-labeled peptide as substrate preincubated for 10 mins followed by substrate addition measured after 1 hr in presence of ATP by mobility shift assay relative to control
T1 sequence (O60674 whole entry, the tested form may be a part): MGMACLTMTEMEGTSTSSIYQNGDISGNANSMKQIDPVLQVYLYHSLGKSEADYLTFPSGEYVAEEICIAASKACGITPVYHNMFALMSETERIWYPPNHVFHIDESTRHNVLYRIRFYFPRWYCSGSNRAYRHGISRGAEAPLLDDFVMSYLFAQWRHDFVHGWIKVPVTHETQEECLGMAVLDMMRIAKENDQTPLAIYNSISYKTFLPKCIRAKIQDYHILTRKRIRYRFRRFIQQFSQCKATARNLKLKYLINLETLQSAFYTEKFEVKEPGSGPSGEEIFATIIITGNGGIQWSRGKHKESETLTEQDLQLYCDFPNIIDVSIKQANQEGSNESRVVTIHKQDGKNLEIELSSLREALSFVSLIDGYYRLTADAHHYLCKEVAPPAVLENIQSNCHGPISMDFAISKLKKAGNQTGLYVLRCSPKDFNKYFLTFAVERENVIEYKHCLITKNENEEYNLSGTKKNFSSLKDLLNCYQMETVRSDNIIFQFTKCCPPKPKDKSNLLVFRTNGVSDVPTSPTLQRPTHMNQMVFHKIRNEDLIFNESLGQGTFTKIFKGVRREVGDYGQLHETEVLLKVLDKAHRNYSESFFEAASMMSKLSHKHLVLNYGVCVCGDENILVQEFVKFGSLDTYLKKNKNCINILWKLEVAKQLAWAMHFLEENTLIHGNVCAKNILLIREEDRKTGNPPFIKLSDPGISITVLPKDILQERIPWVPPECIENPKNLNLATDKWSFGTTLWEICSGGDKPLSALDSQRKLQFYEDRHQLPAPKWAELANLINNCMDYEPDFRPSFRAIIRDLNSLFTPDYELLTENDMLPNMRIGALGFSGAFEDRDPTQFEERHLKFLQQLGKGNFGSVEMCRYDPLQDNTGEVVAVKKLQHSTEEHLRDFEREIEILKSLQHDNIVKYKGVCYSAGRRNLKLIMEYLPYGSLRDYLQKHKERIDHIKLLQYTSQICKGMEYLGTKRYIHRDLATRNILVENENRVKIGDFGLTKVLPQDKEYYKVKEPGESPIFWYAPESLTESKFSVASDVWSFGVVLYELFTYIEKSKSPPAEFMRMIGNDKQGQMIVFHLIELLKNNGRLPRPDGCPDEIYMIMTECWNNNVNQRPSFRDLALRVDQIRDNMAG
Method in brief: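 Single-concentration (100 nM) percent inhibition in the mobility-shift JAK2 assay. Enzyme was preincubated with compound for 10 min at room temperature in HEPES pH 7.5/Brij-35 buffer. FAM-peptide and ATP were then added and the reaction run for 1 h at 28 °C before EDTA stop. Inhibition = (max−conversion)/(max−min)×100. Each compound was tested at least twice and the values averaged.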

HEL [16] = assay: Induction of cell cycle arrest in human HEL cells assessed as accumulation at G2 phase at 3 uM after 72 hrs by propidium iodide-staining based flow cytometry (reference value: 15.10%); assay type: functional; method in brief: as §1
HEL [17] = assay: Induction of apoptosis in human HEL cells assessed as late apoptotic cells at 9 uM after 72 hrs by FITC-annexin V/propidium iodide-double staining based flow cytometry (reference value: 1.63%); assay type: functional
HEL [18] = assay: Induction of cell cycle arrest in human HEL cells assessed as accumulation at G2 phase at 9 uM after 72 hrs by propidium iodide-staining based flow cytometry (reference value: 15.10%); assay type: functional; method in brief: as §1
HEL [19] = assay: Induction of cell cycle arrest in human HEL cells assessed as accumulation at G1 phase at 0.33 uM after 72 hrs by propidium iodide-staining based flow cytometry (reference value: 43.12%); assay type: functional; method in brief: as §1
HEL [20] = assay: Induction of cell cycle arrest in human HEL cells assessed as accumulation at G1 phase at 3 uM after 72 hrs by propidium iodide-staining based flow cytometry (reference value: 43.12%); assay type: functional; method in brief: as §1
HEL [21] = assay: Induction of apoptosis in human HEL cells assessed as late apoptotic cells at 1 uM after 72 hrs by FITC-annexin V/propidium iodide-double staining based flow cytometry (reference value: 1.63%); assay type: functional
[22] = molecular target: T1, Tyrosine-protein kinase JAK2; assay: Inhibition of N-terminal His-tagged human JAK2 catalytic domain (826 to 1132 resiudes) expressed in baculovirus expression system using FAM-labeled peptide as substrate preincubated for 10 mins followed by substrate addition measured after 1 hr in presence of ATP by mobility shift assay
Method in brief: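 Caliper mobility-shift assay with recombinant kinase in 50 mM HEPES pH 7.5, 0.0015% Brij-35. Compound was diluted from DMSO and preincubated with enzyme for 10 min at room temperature. FAM-labeled peptide plus ATP was then added and the reaction run for 1 h at 28 °C. It was stopped with an EDTA (50 mM) buffer. Conversion gave percent inhibition relative to max/min controls, and IC50 came from a four-parameter Hill fit. Duplicate wells were used.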

HEL [23] = assay: Induction of apoptosis in human HEL cells assessed as late apoptotic cells at 3 uM after 72 hrs by FITC-annexin V/propidium iodide-double staining based flow cytometry (reference value: 1.63%); assay type: functional
HL-60 = assay: Antiproliferative activity against human HL60 cells assessed as growth inhibition after 72 hrs by CCK-8 assay; assay type: functional; conditions: HL-60, 72 h
Method in brief: (§2)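 CCK-8 viability readout. Cells were cultured in RPMI 1640 with 10% FBS and 1% penicillin/streptomycin and seeded at 3000 (HEL), 5000 (MV4-11) or 3000 (HL60) cells/well. Increasing compound concentrations were applied for 72 h, then CCK-8 was added for a further 3 h and absorbance read at 450 nm. Inhibition = (1−A_sample/A_control)×100, normalized to DMSO controls. Value is the mean of three independent measurements, obtained by curve fitting.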

HEL [24] = assay: Induction of cell cycle arrest in human HEL cells assessed as accumulation at G2 phase at 1 uM after 72 hrs by propidium iodide-staining based flow cytometry (reference value: 15.10%); assay type: functional; method in brief: as §1
MV4-11 = assay: Antiproliferative activity against human MV4-11 cells assessed as growth inhibition after 72 hrs by CCK-8 assay; assay type: functional; conditions: MV4-11, 72 h; method in brief: as §2

inhibition [7]: 80.7%
inhibition [15]: 86.7%
IC50 [22]: 27 nM
GI50 (HL-60): 16.5 µM
GI50 (MV4-11): 11 µM
Structure (SMILES): CC(=O)c1ccc(NC(=O)N2CCN(c3ccnc(Nc4ccc(N5CCOCC5)cc4)n3)CC2)cc1
viability at 9 µM (HEL [1]): 24.3%
Activity (HEL [2]): 78.05%
Activity (HEL [3]): 16.97%
viability at 1 µM (HEL [4]): 47.9%
Activity (HEL [5]): 19.26%
Activity (HEL [6]): 35.53%
Activity (HEL [8]): 22.24%
viability at 3 µM (HEL [9]): 22.6%
Activity (HEL [10]): 3.3%
Activity (HEL [11]): Dose-dependent effect
Activity (HEL [12]): 9.77%
Activity (HEL [13]): 12.73%
Activity (HEL [14]): 7.31%
Activity (HEL [16]): 5.91%
Activity (HEL [17]): 30.4%
Activity (HEL [18]): 2.07%
Activity (HEL [19]): 54.07%
Activity (HEL [20]): 71.85%
Activity (HEL [21]): 22.4%
Activity (HEL [23]): 33.6%
Activity (HEL [24]): 6.97%

— ChEMBL document CHEMBL4359878, “Discovery of 4-piperazinyl-2-aminopyrimidine derivatives as dual inhibitors of JAK2 and FLT3” (Eur J Med Chem, 2019)
